Measurements taken from ChEMBL document CHEMBL4699431, “Design and synthesis of substituted (1-(benzyl)-1H-1,2,3-triazol-4-yl)(piperazin-1-yl)methanone conjugates: study on their apoptosis inducing ability and tubulin polymerization inhibition” (RSC Med Chem, 2020).
Active and inactive are the calls of the source. The calls are words filed in the database; no cut-off is given here.

Key:
[1] = system: BT-474; experiment: Cell cycle arrest in human BT-474 cells assessed as increase in accumulation in S phase at 0.5 uM by propidium iodide staining based flow cytometry(reference value: 2.22%); format: functional
Procedure, shortened: (§1)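 Seeded at 1 x 10⁵ cells/well, after 24 h serum-starved 6 h to synchronize, then returned to FBS-containing medium and treated at 0.5, 1 and 2.5 μM. Harvested cells were PBS-washed, fixed in ice-cold 70% ethanol, stained with propidium iodide (50 μg/mL) plus RNase A for 20 min at 37 °C in the dark. About 10,000 events analysed by flow cytometry.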

[2] = molecular target: Tubulin (Homo sapiens) (UniProt P68371+Q9H4B7+P0DPH7+P68366+Q13509+Q71U36+P04350+Q3ZCM7+P07437+P68363+Q9BQE3+Q6PEY2+Q13885+Q9BVA1+Q9BUF5); experiment: Inhibition of tubulin polymerization in human BT-474 cells assessed as microtubule disruption at 2 uM by immunohistochemistry assay; format: cell-based
Procedure, shortened: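 Cells on glass coverslips exposed 48 h to 2 μM, with CA-4 as positive control. Fixed in 4% paraformaldehyde 20 min, permeabilized with 0.2% Triton X-100 5 min, held in methanol overnight at 4 °C, blocked in 1% BSA 60 min. Stained with α-tubulin antibody (1:1000, 2 h) then FITC anti-mouse secondary 1 h; microtubule network imaged by confocal microscopy.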

[3] = system: BT-474; experiment: Induction of apoptosis in human BT-474 cells assessed as chromatin condensation incubated for 48 hrs by acridine orange/ethidium bromide double staining-based fluorescence microscopic analysis; format: functional, cell-based; conditions: dose microM 0.5-2.5, time 48.0 hrs
Procedure, shortened: (§2)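 Plated at 5×10^4 cells/well, treated after 24 h and held 48 h at 37 °C, 5% CO₂. Acridine orange and ethidium bromide (10 µg/mL each) added in equal volumes, then cells viewed by fluorescence microscopy at 200x.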

[4] = system: BT-474; experiment: Induction of apoptosis in human BT-474 cells assessed as membrane bleeding incubated for 48 hrs by acridine orange/ethidium bromide double staining-based fluorescence microscopic analysis; format: functional, cell-based; conditions: dose microM 0.5-2.5, time 48.0 hrs; procedure, shortened: as §2
[5] = system: BT-474; experiment: Induction of morphological changes in human BT-474 cells assessed reduction in number of viable cells incubated for 48 hrs by phase-contrast microscope method; format: functional, cell-based; conditions: dose microM 0.5-2.5, time 48.0 hrs
Procedure, shortened: (§3)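 Plated at 5×10^4 cells/well, dosed after 24 h at 0.5, 1 and 2.5 μM. After 48 h, morphology was examined and photographed under phase-contrast microscopy.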

[6] = system: BT-474; experiment: Cell cycle arrest in human BT-474 cells assessed as decrease in G0/G1 accumulation in phase at 2.5 uM by propidium iodide staining based flow cytometry(reference value: 60.53%); format: functional; parameters: scale not given: the % may be the effect or the level left; procedure, shortened: as §1
[7] = system: BT-474; experiment: Induction of apoptosis in human BT-474 cells after 48 hrs by Annexin-V alexa fluor 488/PI staining based flow cytometry analysis; conditions: dose microM 0.5-2.5, time 48.0 hrs
[8] = system: BT-474; experiment: Cell cycle arrest in human BT-474 cells assessed as increase in accumulation in G1 phase at 0.5 uM by propidium iodide staining based flow cytometry(reference value: 4.06%); format: functional; procedure, shortened: as §1
[9] = system: BT-474; experiment: Induction of morphological changes in human BT-474 cells assessed as loss of cell-cell adhesion incubated for 48 hrs by phase-contrast microscope method; format: functional, cell-based; conditions: dose microM 0.5-2.5, time 48.0 hrs; procedure, shortened: as §3

SMILES: O=C(c1cn(Cc2cccc(Oc3ccccc3)c2)nn1)N1CCN(S(=O)(=O)c2ccc(Br)cc2)CC1
- Activity [1]: 7.02%
- inhibition [2]: Active
- Activity [3]: Dose-dependent effect
- Activity [4]: Dose-dependent effect
- Activity [5]: Active
- Activity [6]: 9.09%
- Activity [7]: Dose-dependent effect
- Activity [8]: 11%
- Activity [9]: Active
